Variants at the floor of the assay were thinned out.
B1: tRNA (parent)
chain: GUUCCGUUGGCGUAAUGGUAACGCGUCUCCCUCCUAAGGAGAAGACUGCGGGUUCGAGUCCCGUACGGAACG

Variants of: B1
Assay: yeast fitness relative to wild type (ratio to wild type); higher = fitter; tRNA-Arg(CCU), competitive growth, 37 C, YPD
Method in brief: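 Variants of the tRNA-Arg(CCU) gene were chemically synthesised with a 3% per-site mutation rate across 69 sites and placed at the native genomic locus in Saccharomyces cerevisiae. Six parallel replicates of the pooled strains were competed in YPD at 37°C for 24 hours, and gene amplicons from the start and end populations were read by 100-nucleotide paired-end sequencing. Darwinian fitness relative to wild type was derived from changes in genotype frequencies. Genotypes required ≥ 100 starting reads, and estimates < 0.5 were set to 0.5.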

Going from GUUCCGUUGGAGUAAUGGUAGCGCGUCUCCCUGCUUAGGAGAAAACUGCGGGUUCGAGCCCCGUACGGAACG to GUUCCGUUGCCGUAAUGGUAACGCGUCUCCCUCCUAAGGAGAAUACUGCGGGUUCGAGUCCCGUACGGAACG, the yeast fitness rises from at most 0.5 to 0.587.

Compared with GUUCCGUUGCCGUAAGGGUAACGCGUCUCCCUCCUAAGGAGACGACUGCGCGUUCGAGUCCCGUACGGAACG, GUUCCGUUGCCGUAAUGGUAACGCGACUCCCUCCUAAGGAGAAGACUGCGGGUUCGAGUCCCGUACGGAUCG is higher in yeast fitness: at most 0.5 for the first, 0.622 for the second.

Compared with GUUCCGUUGGAGUAAUGGUAACGCGUCUCCCUCCUAAGGAGAAGGCUGCGGGUUCGAGUCCCGUACGGAACG, GUUCCGUUGCCGUAAUGGUAACGCGUCUCCCUCCUAAGGAGAAGACUGCAGGUUCGAGUCCCGUACGGAACG is higher in yeast fitness: 0.603 for the first, 0.76 for the second.

Compared with GUUCCGUUGGAGUAAUGGUAACGGGUCUCCCUCCUAAGGAGAAGACUGUGGGUUCGAGUCCCGUACGGAACG, GUUCCGUUGCCGUAAUGGAAACGCGUCUCCCUCCUACGGAGAAGACUGCUGGUUCGAGUCCCGUACGGAACG is lower in yeast fitness: 0.588 for the first, 0.526 for the second.

GUUCCGUUGCCGUAAUGGUAACGCGUCUCCCUCCUAAGGAGAAGACUGCGCGUUCGAGUCCCGUCUGGAACG and GUUCCGUUGGAGUAAUGGUACCGCGUCUCCAUCCUAAGGAGAAGACUGCGGGUUUGAGUCCCGUACGCAACG cannot be ordered by yeast fitness: at most 0.5 for the first, at most 0.5 for the second.

Going from GUUCCGUUGCCGUAAUGGUAACGCGUCUCCCUCCUAAGGAGAAGACUGCGGGUUCGACUCCCGUACAGAACG to GUUCCGUUGGAGUACUGGUAACGAGUAUCCCUCCUAAGGACAAGACUGCGGGUUCGAGUCCCGUACGGAACG, the yeast fitness rises from at most 0.5 to 0.583.

GUUCCGUUGGAGUAAUGGUAACGCGUCUCCCUCCUAAGGAGAGGACUGCCGGUUCCAGUCCCGUGCGGAACG and GUUCCGUUGCCGAAAUGGUAACGCGUCUCCAUCCUAAGGAGAAGACUGCGGGUUCGAGUCCUGUACGGAACG cannot be ordered by yeast fitness: at most 0.5 for the first, at most 0.5 for the second.

GUUCCGUUGGAGUAAUGGUGACGCGUCUCCCUCCUAAGGAGAAGAUUGCCGGUUCGAGUACCGUACGGAACG and GUUCCGUUGCCGUAAUGGUAACGCGAUUCCCUCCUAAGGAGGAGACUGCGGGUUCGAGUCCCGUACGGAGCG cannot be ordered by yeast fitness: at most 0.5 for the first, at most 0.5 for the second.

Going from GUUCCGUUGGAGUGGUGGUAAAACGUCUCCCUACUAACGAGAAGACUGCGGGUUCGAGUCCCGUACGGAUCG to GUUCCGUUGGAGUAGUGGUAACGCGUCUCCCUCCUAAGGAGAAGACUGUGGGUUCGAGUCCCGUACGGAACG, the yeast fitness rises from at most 0.5 to 0.55.

First: GUUCCGUUGGAGUAAUGGUAACGCGUCUCCCUCCUGAGGAGAAGACUGGGGGUUCGAGUCCCGUACGGAGCG
Second: GUUCCGUUGGAGUACUGGUAACGCGACUUCCUACUAACGAGAAGACUGCGGGUUAGAGUUCCGUACGGAACG
The yeast fitness of the first is higher: 0.584 for the first, at most 0.5 for the second.

GUUCCGUUGGAGUAAUGGUAACGCGUCUCCCUCCUAAGGAGCAGACUGCGGGUUCGAGUCCAGUACGGAACG and GUUCCGUUGCCGUAAUGGUAACGCGUCUCCCUCCUAAGGAAAAGACUGCGGGUUCGAGUCCUGUACGGAACG cannot be ordered by yeast fitness: at most 0.5 for the first, at most 0.5 for the second.

Compared with GUUCCGUUGUCGUAAUGGUAACGCGUCUCCUUCCUAAGGAGAAGACUGCGGGUUCGAGUCCCGUACGGAACG, GUUCCGUUGGAGUAAUGGUAAGGCGUCUCCCUCCUAAGGAGAAGACUGCGGGUUCGAGUCCCGUACGGAACG is lower in yeast fitness: 0.78 for the first, 0.623 for the second.

GUUCCGUUGCCGUAAUGGUAACGCGUCUCCCUCCUAAGGAGAAGACUGCGGGUCCAAGUCCCGUACGGAACG and GUUCCGUUGGAGUAAUGGUAACGGGUCUCCCUCCUAAGGAGAAGACGGCGGGUUCGAGUCCCGUACGCAACG cannot be ordered by yeast fitness: at most 0.5 for the first, at most 0.5 for the second.

GUUCCGUUGGAGUAAUGGUAACGCGUCUCCCUCCUGAGGAGAUGACUGCGGGUUCGAGUCCCGUACGGAACG and GUUCCGUUGGAGUAUUGGUCACGCGUCUCCCUCCUAAGGAGAAGACUGCGGGUUCGAGUCCCGUACGGAACG cannot be ordered by yeast fitness: at most 0.5 for the first, at most 0.5 for the second.

Going from GUUCCGUUGCCGUAAUGGUAACGCGUCUCCCUCCUAAGGAGAAGACUGCGGGUUCGAAUCCCGUAGGGAACG to GUUCCGUUGGAGUAAUGGUAACGCGUCUCCCUCCUAAGGAGCAGACUGCGGGUUCGAGUCCCGUACGGAACG, the yeast fitness rises from at most 0.5 to 0.606.

GUUCCGUUGCCGUAAUGGUAACGCGUCUCCCCACUAAGGAGAAGACUGCGGGUUCGAGUCCCGUACGGAACG and GUUCCGUUGGAGUACUGGUAACGGGUCUCCCUCCUAAGGAGAAGACUGCGGGUUCGAGACCCGUACGGAACG cannot be ordered by yeast fitness: at most 0.5 for the first, at most 0.5 for the second.

First: GUUCCGUUGCCGUAAUGGAAACGCGUCUCCGUCCUAAGGAGGAGACUGCGGGUUCGAGUCCCGUACGGAACG
Second: GUUCCGUUGCCGAAAUGGUAACGCGUCUCCAUCCUAAGGAGAAGACUGCGGGUUCGAGUCCCGUACGGAACG
The yeast fitness of the first is higher: 0.627 for the first, 0.594 for the second.

Compared with GUUCCGUUGGAGUAAUGGUAACGCGUCUCCCUCCUAAGGAGAGGAGUGCGGGUUCGAGUCCCGUUCGGAACG, GUUCCGUUGGAGUAUUGGUAUCGCGUCUCCCUCCUCUGGAGAAGACUGCGGGUUCGAGUCCCGUACGGAACG is higher in yeast fitness: at most 0.5 for the first, 0.56 for the second.

GUUCCGUUGCCGUAAGGGUAACGCGUCUCCAGCCUAAGGAGAAGACUGCGGGUUCGAGUCCCGUAAGGAACG and GUUCCGUUGGAGUAAUGGUAACGCGUCUCCCUCCUACGGAGAAGACUGGGGGUUGGAGUCCCGUACGGAACG cannot be ordered by yeast fitness: at most 0.5 for the first, at most 0.5 for the second.

From the RNAGym collection of RNA variant scans (doi:10.1126/science.aae0568)
